From publication PMC4894846 (Nature cell biology, 2014)
“And” between values parts separate entries of the source, which are not always exact repeats. Identical values can stand only once.

Tests used:
Rip1−/− cells = test: FIN/RSL3-induced ferroptosis in Rip1−/− cells; assay type: cell-based; conditions: RSL3 1 μM; 6 h pre-treatment; viability at 24 h
[1] = test system: TAM-inducible Gpx4−/− cells (Pfa1); test: Rescue of cell death induced by TAM-inducible Gpx4 deletion in Pfa1 cells; assay type: cell-based, mouse; conditions: 1 μM TAM, viability 72 h after knockout induction
Pfa1 cells [2] = test: Cell death elicited by ferroptosis-inducing agents; assay type: cell-based, mouse; conditions: for Prevention of cell death elicited by FINs: erastin 2.5 μM, BSO 20 μM, RSL3 20 nM, DFO 10 μM, Fer1 0.1 μM, αToc 1 μM, Nec1 20 μM, Z-VAD-FMK 50 μM; for Induction of cell death through GSH depletion: Pfa1 cells
Gpx4−/− cells = test: Lipid peroxidation in Gpx4−/− cells; assay type: cell-based, mouse; conditions: 48 h after knockout induction; Liproxstatin-1 50 nM
Procedure, shortened: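 Gpx4 loss is induced in TAM-inducible Pfa1 cells grown in dishes in DMEM with 10% FBS. Test compound is present during induction. At 48 h after knockout induction, cells are washed, stained with BODIPY 581/591 C11 for 1 h, and probe oxidation is measured by flow cytometry.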

[3] = test system: PZL cells (CreERT2;Gpx4fl/fl/Alox15−/−); test: Cell death on TAM-induced Gpx4 deficiency in PZL cells; assay type: cell-based, mouse
[4] = test system: primary human renal proximal tubule epithelial cells (HRPTEpiCs); test: Viability of HRPTEpiCs treated with RSL3; assay type: cell-based; conditions: 24 h
Procedure, shortened: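 Primary human renal proximal tubule epithelial cells, cultured per supplier recommendations. Cells are exposed to RSL3 with or without test compound, and viability is read by AquaBluer 24 h after treatment. Mean ± s.d. of n = 3 wells; representative of three independent experiments.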

CYP450 2D6 = CYP450 2D6 (Homo sapiens, UniProt P10635); test: CYP450 inhibition 2D6; assay type: in vitro ADME; conditions: read-out: CYP450 inhibition 2D6 IC50
Sequence of CYP450 2D6 (P10635 whole entry): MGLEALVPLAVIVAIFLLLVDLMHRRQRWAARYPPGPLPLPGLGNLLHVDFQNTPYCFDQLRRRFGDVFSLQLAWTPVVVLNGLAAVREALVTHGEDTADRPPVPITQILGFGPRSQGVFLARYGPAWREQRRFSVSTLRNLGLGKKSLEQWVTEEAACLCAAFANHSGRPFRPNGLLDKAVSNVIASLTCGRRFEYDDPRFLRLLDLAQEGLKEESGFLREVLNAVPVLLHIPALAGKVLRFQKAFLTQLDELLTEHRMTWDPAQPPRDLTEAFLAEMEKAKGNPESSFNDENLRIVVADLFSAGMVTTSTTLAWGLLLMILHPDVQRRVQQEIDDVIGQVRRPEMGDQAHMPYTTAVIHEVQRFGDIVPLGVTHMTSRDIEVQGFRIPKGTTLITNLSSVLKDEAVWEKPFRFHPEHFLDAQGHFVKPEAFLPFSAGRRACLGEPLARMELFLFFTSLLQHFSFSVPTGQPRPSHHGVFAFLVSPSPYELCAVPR

Pfa1 cells [5] = test: Cell death induced by staurosporine and H2O2; assay type: cell-based, mouse; conditions: Liproxstatin-1 200 nM; staurosporine 0.2 μM, H2O2 200 μM; 24 h
Procedure, shortened: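 Gpx4-proficient (non-induced) Pfa1 mouse cells, kept in DMEM with 10% FBS. The test compound is given together with the death trigger: BSO 10 μM, erastin 1 μM or RSL3 0.5 μM, or staurosporine 0.2 μM or H2O2 200 μM. Viability is read 24 h after treatment. Mean ± s.d. of n = 3 wells; representative of at least four independent experiments.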

Mouse pharmacokinetics = assay type: in vivo
CYP450 2C19 = CYP450 2C19 (Homo sapiens, UniProt P33261); test: CYP450 inhibition 2C19; assay type: in vitro ADME; conditions: read-out: CYP450 inhibition 2C19 IC50
Sequence of CYP450 2C19 (P33261 whole entry): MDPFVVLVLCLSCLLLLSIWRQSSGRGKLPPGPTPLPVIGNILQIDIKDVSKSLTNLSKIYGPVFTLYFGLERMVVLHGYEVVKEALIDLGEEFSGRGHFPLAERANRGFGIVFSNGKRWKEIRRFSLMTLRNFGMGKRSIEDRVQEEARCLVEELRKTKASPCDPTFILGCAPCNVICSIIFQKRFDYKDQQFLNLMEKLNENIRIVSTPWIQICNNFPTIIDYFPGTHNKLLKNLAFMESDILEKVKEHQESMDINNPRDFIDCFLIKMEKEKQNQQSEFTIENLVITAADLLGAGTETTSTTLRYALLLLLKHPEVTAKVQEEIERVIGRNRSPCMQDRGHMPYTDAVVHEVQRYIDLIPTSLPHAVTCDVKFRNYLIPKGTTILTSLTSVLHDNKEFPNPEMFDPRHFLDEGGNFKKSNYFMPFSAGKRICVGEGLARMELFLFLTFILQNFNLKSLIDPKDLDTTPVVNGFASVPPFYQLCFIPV

CYP450 3A4 = CYP450 3A4 (Homo sapiens, UniProt P08684); test: CYP450 inhibition 3A4; assay type: in vitro ADME; conditions: read-out: CYP450 inhibition 3A4 IC50
Sequence of CYP450 3A4 (P08684 whole entry): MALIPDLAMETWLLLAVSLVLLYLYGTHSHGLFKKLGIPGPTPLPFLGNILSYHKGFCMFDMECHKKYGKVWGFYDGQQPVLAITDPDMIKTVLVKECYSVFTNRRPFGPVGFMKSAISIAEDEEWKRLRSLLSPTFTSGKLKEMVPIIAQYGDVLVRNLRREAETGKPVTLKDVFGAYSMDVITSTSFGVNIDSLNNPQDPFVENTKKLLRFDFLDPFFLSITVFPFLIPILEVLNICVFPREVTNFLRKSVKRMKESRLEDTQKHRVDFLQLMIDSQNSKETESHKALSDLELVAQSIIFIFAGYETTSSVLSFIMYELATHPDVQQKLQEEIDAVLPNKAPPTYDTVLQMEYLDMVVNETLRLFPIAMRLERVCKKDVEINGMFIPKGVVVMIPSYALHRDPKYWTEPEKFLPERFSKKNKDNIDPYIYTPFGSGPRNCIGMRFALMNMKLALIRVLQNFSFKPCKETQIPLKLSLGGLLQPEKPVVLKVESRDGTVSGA

CYP450 1A = test: CYP450 inhibition 1A; assay type: in vitro ADME; conditions: read-out: CYP450 inhibition 1A IC50
C57BL/6J mice = test: Hepatic ischaemia/reperfusion injury model; assay type: in vivo, mouse; conditions: 90 min ischaemia, 24 h reperfusion
Procedure, shortened: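 Male C57BL/6J mice, 8–10 weeks old, 22–24 g, randomised; operators blinded. Under xylazine/ketamine, an atraumatic clip is placed across the portal vein, hepatic artery and bile duct above the right lateral lobe branch. Reperfusion follows 90 min of ischaemia. At 24 h, serum ALT/AST is measured and necrotic area is scored (n = 17 and n = 5). Mean ± s.e.m.; one-way ANOVA with Dunnett's post-test.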

L929 cells = test: TNFα/Z-VAD-FMK-induced necroptosis in L929 cells; assay type: cell-based; conditions: Liproxstatin-1 1 μM; TNFα 5 ng ml^−1 + Z-VAD-FMK 50 μM; 8 h
HepG2 cells = test: Cytotoxicity in HepG2 cells; assay type: cell-based; conditions: 72 h incubation
Procedure, shortened: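 Cells are incubated with increasing concentrations of the test compound for 72 h. Viability is then read with the AquaBluer live-cell indicator. TC50 is derived by curve fitting.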

HRPTEpiCs = test: RSL3-induced lipid oxidation in HRPTEpiCs; assay type: cell-based, human; conditions: RSL3 0.2 μM; 24 h
Procedure, shortened: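 Primary human renal proximal tubule epithelial cells, cultured per supplier recommendations. Cells are treated with RSL3 (0.2 μM) with or without test compound. After 24 h, cells are stained with BODIPY 581/591 C11 for 1 h and lipid oxidation is measured by flow cytometry. Representative of four independent experiments.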

CreERT2;Gpx4fl/fl mice = test: In vivo rescue of TAM-induced CreERT2; design: species or system mouse; conditions: 10 mg kg^−1 i.p. daily
Procedure, shortened: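 CreERT2;Gpx4fl/fl mice receive 0.5 mg TAM in Miglyol on days 1 and 3. From day 4, the test compound (10 mg kg−1) or vehicle (1% DMSO in PBS) is given i.p. once daily, with injections and scoring blinded. Survival is compared by log-rank/Gehan–Breslow–Wilcoxon tests (n = 12 vehicle, n = 13 treated; run twice). Kidney TUNEL+ cells are counted 9 days after TAM.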

CYP450 2C9 = CYP450 2C9 (Homo sapiens, UniProt P11712); test: CYP450 inhibition 2C9; assay type: in vitro ADME; conditions: read-out: CYP450 inhibition 2C9 IC50
Sequence of CYP450 2C9 (P11712 whole entry): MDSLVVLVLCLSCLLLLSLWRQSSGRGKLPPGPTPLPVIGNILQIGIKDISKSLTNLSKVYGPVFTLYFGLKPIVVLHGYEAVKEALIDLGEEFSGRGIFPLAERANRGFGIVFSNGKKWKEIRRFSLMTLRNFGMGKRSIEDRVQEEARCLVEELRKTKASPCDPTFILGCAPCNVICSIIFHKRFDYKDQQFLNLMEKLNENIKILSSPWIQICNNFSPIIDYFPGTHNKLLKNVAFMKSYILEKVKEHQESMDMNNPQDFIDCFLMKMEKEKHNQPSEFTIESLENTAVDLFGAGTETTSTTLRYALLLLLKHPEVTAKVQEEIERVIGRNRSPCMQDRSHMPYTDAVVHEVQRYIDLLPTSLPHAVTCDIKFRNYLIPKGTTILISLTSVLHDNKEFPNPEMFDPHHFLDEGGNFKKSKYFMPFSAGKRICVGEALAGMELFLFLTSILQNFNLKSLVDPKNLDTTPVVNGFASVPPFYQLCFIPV

hERG channel = hERG channel (Homo sapiens, UniProt Q12809); test: hERG patch clamp assay; assay type: cell-based; conditions: read-out: hERG patch clamp assay IC50
Sequence of hERG channel (Q12809 whole entry): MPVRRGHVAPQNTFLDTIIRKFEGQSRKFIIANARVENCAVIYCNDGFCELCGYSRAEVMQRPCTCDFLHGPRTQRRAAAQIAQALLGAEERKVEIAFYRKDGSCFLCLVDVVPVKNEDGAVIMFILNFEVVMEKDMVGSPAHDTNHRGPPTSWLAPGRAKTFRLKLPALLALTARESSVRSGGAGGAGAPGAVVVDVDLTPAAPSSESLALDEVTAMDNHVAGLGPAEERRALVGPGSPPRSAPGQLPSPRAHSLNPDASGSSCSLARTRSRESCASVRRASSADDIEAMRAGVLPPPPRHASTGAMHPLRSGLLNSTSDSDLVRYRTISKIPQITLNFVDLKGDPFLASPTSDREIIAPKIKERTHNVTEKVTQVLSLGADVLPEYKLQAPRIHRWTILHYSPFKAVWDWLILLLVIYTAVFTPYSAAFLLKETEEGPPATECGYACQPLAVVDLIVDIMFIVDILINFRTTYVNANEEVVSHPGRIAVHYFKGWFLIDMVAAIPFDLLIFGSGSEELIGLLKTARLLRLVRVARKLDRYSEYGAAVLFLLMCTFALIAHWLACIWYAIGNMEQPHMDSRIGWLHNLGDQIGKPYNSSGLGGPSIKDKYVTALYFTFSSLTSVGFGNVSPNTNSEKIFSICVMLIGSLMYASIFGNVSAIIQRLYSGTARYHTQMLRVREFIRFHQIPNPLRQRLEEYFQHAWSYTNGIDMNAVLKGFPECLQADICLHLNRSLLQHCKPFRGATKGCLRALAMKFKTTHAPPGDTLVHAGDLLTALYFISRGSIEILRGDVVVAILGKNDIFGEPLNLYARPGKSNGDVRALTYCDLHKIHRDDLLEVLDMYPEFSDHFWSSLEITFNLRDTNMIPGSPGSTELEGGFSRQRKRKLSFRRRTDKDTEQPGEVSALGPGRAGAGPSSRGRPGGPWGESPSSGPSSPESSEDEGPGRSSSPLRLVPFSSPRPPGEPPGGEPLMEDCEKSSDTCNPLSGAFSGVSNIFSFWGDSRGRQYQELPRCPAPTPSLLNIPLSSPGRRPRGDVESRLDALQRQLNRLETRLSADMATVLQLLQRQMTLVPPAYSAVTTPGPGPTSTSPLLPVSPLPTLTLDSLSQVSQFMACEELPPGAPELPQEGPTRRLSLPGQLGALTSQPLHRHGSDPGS

In the case of CN1C(=O)C(Cc2c[nH]c3ccccc23)NC1=S (stereo not drawn) [Nec1, necrostatin-1], the “Prevention of ferroptosis in Rip1−/− cells” value (Rip1−/− cells) is reported as “ferroptosis could be prevented”, the “Rescue of cell death in response to Gpx4 deletion” value (shortened to “Rescue of cell death in response”) [1] is reported as “rescued Gpx4^−/− cells from cell death” and the “Prevention of cell death elicited by FINs” value (“Prevention … by FINs” below) (Pfa1 cells [2]; 24 h) is reported as “can be prevented”.

With CC(=O)N(O)CCCCCNC(=O)CCC(=O)N(O)CCCCCNC(=O)CCC(=O)N(O)CCCCCN [DFO, deferoxamine] the “Effect on lipid peroxidation (BODIPY 581/591 C11 oxidation)” value (“Effect on lipid peroxidation” below) (Gpx4−/− cells) was “could be ameliorated”, the “Rescue of cell death in response” value [1] was “cell death could also be inhibited” and the “Prevention … by FINs” value (Pfa1 cells [2]; 24 h) was “can be prevented”.

With Cc1c(C)c2c(c(C)c1O)CC[C@@](C)(CCC[C@H](C)CCC[C@H](C)CCCC(C)C)O2 [αToc, α-tocopherol] the “Rescue of cell death in response” value [1] was “cell death could also be inhibited”, the “Prevention … by FINs” value (Pfa1 cells [2]; 24 h) was “can be prevented” and the “Rescue of cell death of PZL cells on Gpx4 deficiency” value [3] was “rescued”.

In the case of CC(=O)N(O)C/C=C/c1cccc(Oc2ccccc2)c1 [BWA4C], the “Rescue of cell death in response” value [1] is reported as “prevented cell death”.

In the case of CC(C)c1ccc2c(c1)c(SC(C)(C)C)c(CC(C)(C)C(=O)O)n2Cc1ccc(Cl)cc1 [MK886], the “Rescue of cell death in response” value [1] is reported as “prevented cell death”.

With CC(=O)N[C@@H](CS)C(=O)O [NAC, N-acetylcysteine] the “Rescue of cell death of PZL cells on Gpx4 deficiency” value [3] was “could not be rescued”.

In the case of COC(=O)c1ccc([C@@H]2c3[nH]c4ccccc4c3C[C@@H](C(=O)OC)N2C(=O)CCl)cc1 [RSL3, (1S, 3R)-RSL3, reference compound], the “Induction of cell death in HRPTEpiCs” value [4] is reported as “efficiently triggered cell death”.

With CN1C(=O)NC(Cc2c[nH]c3c(Cl)cccc23)C1=O (stereo not drawn) [Nec1s] the “Rescue of cell death in response” value [1] was “did not protect”.

In the case of CCCCS(=N)(=O)CCC(N)C(=O)O [BSO, L-buthionine sulphoximine], the “Induction of cell death through GSH depletion” value (Pfa1 cells [2]) is reported as “efficiently triggered rapid cell death”.

In the case of CCCCCCCCCCCCCCCCOCC(COCC(F)(F)F)OP(=O)(O)OC (stereo not drawn) [MJ33], the “Rescue of cell death in response” value [1] is reported as “prevented cell death”.

With c1ccc2c(c1)SCc1c-2[nH]c2ccccc12 [PD146176] the “Rescue of cell death in response” value [1] was “prevented cell death”.

In the case of CC(c1cc2ccccc2s1)N(O)C(N)=O (stereo not drawn) [zileuton], the “Rescue of cell death in response” value [1] is reported as “prevented cell death”.

For Clc1cccc(CN=C2Nc3ccccc3NC23CCNCC3)c1 [Liproxstatin-1], the IC50 (CYP450 2D6) was 4.1 µM, the “Protection from RSL3-induced cell death” value ([4]; Liproxstatin-1 100 nM) was “able to protect” and the “Rescue of cell death induced by staurosporine and H2O2” value (Pfa1 cells [5]) was “fails to rescue cell death”. The Bioavailability (Mouse pharmacokinetics) was 52%, the C (Mouse pharmacokinetics; i.v. 1 mg kg^−1) was 0.4 µg/mL and the “MRTINF (mean residence time extrapolated to infinity)” value (Mouse pharmacokinetics; i.v. 1 mg kg^−1) was 4.9 h. The “Total Cl” value (Mouse pharmacokinetics; i.v. 1 mg kg^−1) was 128 ml h^−1 and 66 ml min^−1 kg^−1, the V (Mouse pharmacokinetics; i.v. 1 mg kg^−1) was 849 mL and the Vss (Mouse pharmacokinetics; i.v. 1 mg kg^−1) was 629 mL. It also gave a t1/2 (Mouse pharmacokinetics; i.v. 1 mg kg^−1) of 4.6 h, a Cmax (Mouse pharmacokinetics; p.o. 5 mg kg^−1) of 80 ng/mL and a Tmax (Mouse pharmacokinetics; p.o. 5 mg kg^−1) of 2 h. The IC50 (CYP450 2C19) was greater than 25 µM, the IC50 (CYP450 3A4) was greater than 25 µM and the “Effect on lipid peroxidation” value (Gpx4−/− cells) was “completely prevents lipid peroxidation”. For the same compound, the IC50 (CYP450 1A) was greater than 25 µM, the “Rescue of cell death in response” value [1] was “inhibit ferroptosis in the low nanomolar range” and the “Tissue injury (AST/ALT, necrotic area)” value (C57BL/6J mice) was “mitigated tissue injury”. The Effect on necroptosis (L929 cells) was “does not prevent necroptosis”, the “Cytotoxicity in HepG2 cells TC50” value (HepG2 cells) was 6 µM and the “Effect on RSL3-induced BODIPY 581/591 C11 oxidation” value (HRPTEpiCs) was “could be blocked”. The “Protection against FINs” value (Pfa1 cells [2]; Liproxstatin-1 200 nM, BSO 10 μM, erastin 1 μM, RSL3 0.5 μM, 24 h) was “protects against FINs”, the Median survival (CreERT2;Gpx4fl/fl mice; vehicle-treated 11 days, P <0.0001) was 14 days and the “TUNEL+ cells in kidney compared with vehicle” value (CreERT2;Gpx4fl/fl mice; day 9 after TAM treatment) was “strongly reduced number of TUNEL+ cells”. The IC50 (CYP450 2C9) was greater than 25 µM and the IC50 (hERG channel) was greater than 25 µM.

In the case of CCOc1ccccc1-n1c(C(C)N2CCN(C(=O)COc3ccc(Cl)cc3)CC2)nc2ccccc2c1=O (stereo not drawn) [erastin], the “Induction of cell death through GSH depletion” value (Pfa1 cells [2]) is reported as “efficiently triggered rapid cell death”.

In the case of CCOC(=O)c1ccc(NC2CCCCC2)c(N)c1 [Fer1, ferrostatin-1], the “Effect on lipid peroxidation” value (Gpx4−/− cells) is reported as “could be ameliorated”, the “Rescue of cell death in response” value [1] is reported as “rescued Gpx4^−/− cells from cell death” and the “Prevention … by FINs” value (Pfa1 cells [2]; 24 h) is reported as “can be prevented”.
